# Measurements: ChEMBL document CHEMBL3044760, “Synthesis and insecticidal activity of heptafluoroisopropyl-containing benzoylphenylurea structures” (2010)
# The source made the active and inactive calls. The rule behind the calls is not given here.
# Key:
# Mythimna separata [1] = test: Insecticidal activity against Mythimna separata (Oriental armyworm) second-instar larvae reared on compound pre-treated corn disks assessed as larval mortality at 15.625 mg/L measured 7 days post compound treatment by leaf-dip method; type: functional
# In short: (§1)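 Leaf-dip: corn disks dipped 5 s in test solution, air-dried on filter paper, set on agar in 7 cm Petri dishes, with water-dipped disks as controls. Ten second-instar larvae per disk; dishes sealed with ventilated lids and stored inverted. Mortality scored at 7 days and corrected by Abbott's formula when needed. Diflubenzuron run under the same conditions.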
# Mythimna separata [2] = test: Insecticidal activity against Mythimna separata (Oriental armyworm) second-instar larvae reared on compound pre-treated corn disks assessed as larval mortality at 31.25 mg/L measured 7 days post compound treatment by leaf-dip method; type: functional; in short: as §1
# Mythimna separata [3] = test: Insecticidal activity against Mythimna separata (Oriental armyworm) second-instar larvae reared on compound pre-treated corn disks assessed as larval mortality at 62.5 mg/L measured 7 days post compound treatment by leaf-dip method; type: functional; in short: as §1
# Spodoptera littoralis [4] = test: Insecticidal activity against Spodoptera littoralis worm third-instar larvae grown on compound pre-treated caster bean leaves assessed as larval mortality at 0.5 mg of ai/L as Rimon EC formulation measured 8 days post compound treatment; type: functional
# In short: (§2)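 Castor bean leaves treated at 0.25 or 0.5 mg ai/L formulation and fed to S. littoralis third instars (11 ± 1 mg) for 4 days, then moved to untreated leaves for 4 more days. Larval mortality scored at day 4 and day 8.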
# Spodoptera littoralis [5] = test: Insecticidal activity against Spodoptera littoralis worm third-instar larvae grown on compound pre-treated caster bean leaves assessed as larval mortality at 0.5 mg of ai/L as Rimon EC formulation measured 4 days post compound treatment; type: functional; in short: as §2
# Bemisia tabaci [6] = test: Insecticidal activity against Bemisia tabaci (sweet potato whitefly) nymphs assessed as suppression of larval pupation at 0.3 mg of ai/ha; type: functional, organism-based
# Spodoptera littoralis [7] = test: Insecticidal activity against Spodoptera littoralis worm third-instar larvae grown on compound pre-treated caster bean leaves assessed as larval weight gain at 0.5 mg of ai/L as Rimon EC formulation measured 8 days post compound treatment relative to untreated control; type: functional
# Spodoptera littoralis [8] = test: Insecticidal activity against Spodoptera littoralis worm third-instar larvae grown on compound pre-treated caster bean leaves assessed as larval mortality at 0.5 mg of ai/L measured 4 days post compound treatment; type: functional; in short: as §2
# Spodoptera littoralis [9] = test: Insecticidal activity against Spodoptera littoralis worm third-instar larvae grown on compound pre-treated caster bean leaves assessed as larval weight gain at 0.5 mg of ai/L measured 8 days post compound treatment relative to untreated control; type: functional
# Bemisia tabaci [10] = test: Insecticidal activity against Bemisia tabaci (sweet potato whitefly) nymphs assessed as effect on larval pupation; type: functional, organism-based
# Spodoptera littoralis [11] = test: Insecticidal activity against Spodoptera littoralis worm third-instar larvae grown on compound pre-treated caster bean leaves assessed as larval weight gain at 0.25 mg of ai/L measured 8 days post compound treatment relative to untreated control; type: functional
# Spodoptera littoralis [12] = test: Insecticidal activity against Spodoptera littoralis worm third-instar larvae grown on compound pre-treated caster bean leaves assessed as larval mortality at 0.25 mg of ai/L measured 8 days post compound treatment; type: functional; in short: as §2
# Spodoptera littoralis [13] = test: Insecticidal activity against Spodoptera littoralis worm third-instar larvae grown on compound pre-treated caster bean leaves assessed as larval mortality at 0.25 mg of ai/L measured 4 days post compound treatment; type: functional; in short: as §2
# Mythimna separata [14] = test: Insecticidal activity against Mythimna separata (Oriental armyworm) second-instar larvae reared on compound pre-treated corn disks assessed as larval mortality at 12.5 mg/L measured 7 days post compound treatment by leaf-dip method; type: functional; in short: as §1
# Spodoptera littoralis [15] = test: Insecticidal activity against Spodoptera littoralis worm third-instar larvae grown on compound pre-treated caster bean leaves assessed as larval mortality at 0.5 mg of ai/L measured 8 days post compound treatment; type: functional; in short: as §2
# Mythimna separata [16] = test: Insecticidal activity against Mythimna separata (Oriental armyworm) second-instar larvae reared on compound pre-treated corn disks assessed as larval mortality at 10 mg/L measured 7 days post compound treatment by leaf-dip method; type: functional; in short: as §1
# Plutella xylostella = test: Insecticidal activity against Plutella xylostella (diamondback moth) […] using 5% compound EC formulation at 37.5 g of ai/ha measured after 7 days field trial; type: functional
# Mythimna separata [17] = test: Insecticidal activity against Mythimna separata (Oriental armyworm) second-instar larvae reared on compound pre-treated corn disks assessed as larval mortality at 0.25 mg/L measured 7 days post compound treatment by leaf-dip method; type: functional; in short: as §1
# Pieris rapae = test: Insecticidal activity against imported cabbage worm measured 7 days after application of compound at 2000 diluent 5% EC; type: functional, organism-based
# Mythimna separata [18] = test: Insecticidal activity against Mythimna separata (Oriental armyworm) second-instar larvae reared on compound pre-treated corn disks assessed as larval mortality at 0.125 mg/L measured 7 days post compound treatment by leaf-dip method; type: functional; in short: as §1
# Cnaphalocrocis medinalis = test: Insecticidal activity against rice leaf roller third-instar larvae using 5% compound EC formulation at 25 g of ai/ha measured after 10 days field plot trial; type: functional, organism-based
# Mythimna separata [19] = test: Insecticidal activity against Mythimna separata (Oriental armyworm) second-instar larvae reared on compound pre-treated corn disks assessed as larval mortality at 5 mg/L measured 7 days post compound treatment by leaf-dip method; type: functional; in short: as §1
# Mythimna separata [20] = test: Insecticidal activity against Mythimna separata (Oriental armyworm) second-instar larvae reared on compound pre-treated corn disks assessed as larval mortality at 50 mg/L measured 7 days post compound treatment by leaf-dip method; type: functional; in short: as §1
compound,measurement,setting,value
O=C(NC(=O)c1c(F)cccc1F)Nc1ccc(Br)cc1C(F)(C(F)(F)F)C(F)(F)F,mortality at 15.625 µg/mL,Mythimna separata [1],56.6%
same,mortality at 31.25 µg/mL,Mythimna separata [2],100%
Cc1cc(C(F)(C(F)(F)F)C(F)(F)F)ccc1NC(=O)NC(=O)c1c(F)cccc1F,mortality at 15.625 µg/mL,Mythimna separata [1],56.6%
same,mortality at 31.25 µg/mL,Mythimna separata [2],100%
O=C(NC(=O)c1c(F)cccc1F)Nc1ccc(C(F)(C(F)(F)F)C(F)(F)F)cc1,mortality at 15.625 µg/mL,Mythimna separata [1],43.3%
same,mortality at 31.25 µg/mL,Mythimna separata [2],100%
Cc1ccc(NC(=O)NC(=O)c2c(F)cccc2F)c(C(F)(C(F)(F)F)C(F)(F)F)c1,mortality at 62.5 µg/mL,Mythimna separata [3],100%
same,mortality at 31.25 µg/mL,Mythimna separata [2],93.3%
O=C(NC(=O)c1c(F)cccc1F)Nc1ccc(C(F)(C(F)(F)F)C(F)(F)F)c(Br)c1,mortality at 15.625 µg/mL,Mythimna separata [1],46.6%
same,mortality at 31.25 µg/mL,Mythimna separata [2],100%
O=C(NC(=O)c1c(F)cccc1F)Nc1ccc(OC(F)(F)C(F)OC(F)(F)F)c(Cl)c1 (stereo unspecified) [NOVALURON],mortality,Spodoptera littoralis [4],78%
same,mortality,Spodoptera littoralis [5],6%
same,Activity,Bemisia tabaci [6],Active
same,Activity,Spodoptera littoralis [7],44%
O=C(NC(=O)c1ccccc1)Nc1ccc(C(F)(C(F)(F)F)C(F)(F)F)cc1,mortality,Spodoptera littoralis [8],18%
same,Activity,Spodoptera littoralis [9],94%
same,Activity,Bemisia tabaci [10],inactive
same,Activity,Spodoptera littoralis [11],69%
same,mortality,Spodoptera littoralis [12],14%
same,mortality,Spodoptera littoralis [13],8%
same,mortality at 12.5 µg/mL,Mythimna separata [14],100%
same,mortality,Spodoptera littoralis [15],22%
same,mortality at 10 µg/mL,Mythimna separata [16],68.1%
O=C(NC(=O)c1c(F)cccc1F)Nc1ccc(C(F)(C(F)(F)F)C(F)(F)F)c(Cl)c1,mortality at 15.625 µg/mL,Mythimna separata [1],86.6%
same,mortality at 31.25 µg/mL,Mythimna separata [2],100%
Cc1cc(C(F)(C(F)(F)F)C(F)(F)F)cc(C)c1NC(=O)NC(=O)c1c(F)cccc1F,Activity,Plutella xylostella,>92%
same,mortality,Spodoptera littoralis [8],18%
same,mortality at 0.25 µg/mL,Mythimna separata [17],80%
same,Activity,Spodoptera littoralis [9],31%
same,Activity,Pieris rapae,Active
same,Activity,Bemisia tabaci [10],inactive
same,Activity,Spodoptera littoralis [11],45%
same,mortality,Spodoptera littoralis [12],36%
same,mortality at 0.125 µg/mL,Mythimna separata [18],50%
same,mortality,Spodoptera littoralis [13],8%
same,Activity,Cnaphalocrocis medinalis,Active
same,mortality,Spodoptera littoralis [15],78%
O=C(NC(=O)c1c(F)cccc1F)Nc1c(F)cc(C(F)(C(F)(F)F)C(F)(F)F)cc1F,mortality at 0.25 µg/mL,Mythimna separata [17],100%
same,mortality at 0.125 µg/mL,Mythimna separata [18],62.7%
O=C(NC(=O)c1c(F)cccc1F)Nc1ccc(C(F)(C(F)(F)F)C(F)(F)F)cc1F,mortality at 0.25 µg/mL,Mythimna separata [17],100%
same,mortality at 0.125 µg/mL,Mythimna separata [18],63.3%
O=C(NC(=O)c1ccccc1Cl)Nc1ccc(C(F)(C(F)(F)F)C(F)(F)F)cc1,mortality at 5 µg/mL,Mythimna separata [19],66.9%
same,mortality at 10 µg/mL,Mythimna separata [16],100%
O=C(NC(=O)c1c(F)cccc1F)Nc1ccc(C(F)(C(F)(F)F)C(F)(F)F)cc1Cl,mortality at 15.625 µg/mL,Mythimna separata [1],20%
same,mortality at 31.25 µg/mL,Mythimna separata [2],100%
Cc1cc(C(F)(C(F)(F)F)C(F)(F)F)cc(C)c1NC(=O)NC(=O)c1ccccc1Cl,mortality at 50 µg/mL,Mythimna separata [20],100%
same,mortality at 10 µg/mL,Mythimna separata [16],69.1%
O=C(NC(=O)c1c(F)cccc1F)Nc1ccc(Cl)cc1 [DIFLUBENZURON],mortality at 0.25 µg/mL,Mythimna separata [17],100%
same,mortality at 0.125 µg/mL,Mythimna separata [18],69.5%
COc1ccc(NC(=O)NC(=O)c2c(F)cccc2F)c(C(F)(C(F)(F)F)C(F)(F)F)c1,mortality at 62.5 µg/mL,Mythimna separata [3],100%
same,mortality at 31.25 µg/mL,Mythimna separata [2],86.6%
